Experiments:
Class I/IIb HDACs [1] = test: class-distinguishing fluorogenic substrates whole-cell assay, class I/IIb, L3.6; format: cell-based; conditions: read-out: IC50 Class I/IIb HDACs, L3.6 cells
Procedure, shortened: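 Whole cells incubated with 200 µM Boc-Lys-Ac (class-I/IIb selective substrate) in RPMI without phenol red plus 0.1% FBS, 3 h at 37 °C. Test compound given as an 11-point curve at 5% final DMSO; 5 µM trichostatin A served as positive control and DMSO alone as negative control. Trypsin developer (2.5 mg/mL, with tween 80) added for 1 h to lyse cells and release fluorophore. Read at ex 360 / em 460 nm; IC50 by nonlinear fit.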

Other HDACS = test: fluorogenic assay against recombinant HDAC proteins, other HDACs; format: biochemical, human; conditions: read-out: IC50 Other HDACS
Procedure, shortened: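 Recombinant human HDACs screened with commercial fluorogenic enzyme assay kits, following the manufacturer protocol, at 9 dilutions of test compound. Fluorescence read on a microplate reader. IC50 from nonlinear curve fit of % HDAC activity inhibition vs compound concentration.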

[2] = tested on: indigenous class-IIa HDACs; conditions: read-out: IC50 binding to indigenous class-IIa HDACs; THP-1 cells; ref [19]; cited from earlier work
HDAC4 = conditions: read-out: IC50 HDAC4 non-cell-based inhibition; ref [19],[20]; cited from earlier work
HDAC5 = conditions: read-out: IC50 HDAC5 non-cell-based inhibition; ref [19],[20]; cited from earlier work
HDAC9 = conditions: in words; ref [19],[20]; cited from earlier work
Class IIa HDACs = test: class-distinguishing fluorogenic substrates whole-cell assay, class IIa, HT-29; format: cell-based; conditions: read-out: IC50 Class-IIa, HT-29 cells, Boc-Lys-TFA substrate
Class I/IIb HDACs [3] = test: class-distinguishing fluorogenic substrates whole-cell assay, class I/IIb, HT-29; format: cell-based; conditions: read-out: IC50 Class-I/IIb, HT-29 cells, Boc-Lys-Ac substrate

| IC50 (Class I/IIb HDACs [1]) [nM] | IC50 (Other HDACS) [nM] | IC50 (Class IIa HDACs) [nM] | IC50 (Class I/IIb HDACs [3]) [nM] | Compound | IC50 [2] [nM] | IC50 (HDAC4) [nM] | IC50 (HDAC5) [nM] | IC50 HDAC9 non-cell-based inhibition (HDAC9) |
| --- | --- | --- | --- | --- | --- | --- | --- | --- |
| > 5000 | > 5000 | – | – | CC(C)(CNC(=O)c1cccc(-c2noc(C(F)(F)F)n2)c1)c1coc(-c2ccccc2)n1 [TMP195] | 300 | > 100 | > 100 | low nM range |
| – | – | 933 ± 260 | > 15000 | N-(3-(benzylamino)-2,2-dimethyl-3-oxopropyl)-4-(5-(trifluoromethyl)-1,2,4-oxadiazol-3-yl)benzamide [Compound 10] | – | – | – | – |

— article PMC8919062 (European journal of medicinal chemistry, 2021)
